Source: ChEMBL document CHEMBL4196063, “A novel synthetic peptide inspired on Lys49 phospholipase A2 from Crotalus oreganus abyssus snake venom active against multidrug-resistant clinical isolates” (2018)
Calls of active or inactive are those of the source. The rule behind the calls is not given here. Where a SMILES comes first, the peptide text is derived from it.

Columns and labels:
[1] = tested on: Escherichia coli; assay: Antibacterial activity against Escherichia coli ATCC 25922 at 575 uM after 24 hrs by agar well diffusion assay; assay type: functional, organism-based
In short: (§1)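 Agar well diffusion followed Bauer/CLSI with minor changes. Strains were subcultured in MHB and grown on Mueller Hinton agar at 37 °C for a day. Wells were punched aseptically, and 100 μl of peptide in PBS (575 μM) was placed in each well. Plates were incubated at 37 °C for 24 h and inhibition halo diameters measured by caliper. Commercial antibiotics served as positive control, with at least three runs.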

[2] = tested on: Staphylococcus aureus; assay: Antibacterial activity against Staphylococcus aureus rib1 at 575 uM after 24 hrs by agar well diffusion assay; assay type: functional, organism-based; in short: as §1
[3] = tested on: Pseudomonas aeruginosa; assay: Antibacterial activity against Pseudomonas aeruginosa 31NM at 575 uM after 24 hrs by agar well diffusion assay; assay type: functional, organism-based; in short: as §1
[4] = tested on: Pseudomonas aeruginosa; assay: Antibacterial activity against Pseudomonas aeruginosa ATCC 27853 at 575 uM after 24 hrs by agar well diffusion assay; assay type: functional, organism-based; in short: as §1
[5] = tested on: Staphylococcus aureus; assay: Antibacterial activity against Staphylococcus aureus BEC9393 at 575 uM after 24 hrs by agar well diffusion assay; assay type: functional, organism-based; in short: as §1
[6] = tested on: Pseudomonas aeruginosa; assay: Growth inhibition of Pseudomonas aeruginosa 31NM at 5.95 uM after 24 hrs by CLSI broth microdilution method; assay type: functional; conditions: read-out: GI
In short: (§2)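 Broth microdilution per CLSI. Peptide dissolved in Mueller Hinton broth and serially diluted (5.95–190 μM tested) in MHB. Bacteria were subcultured in MHB and grown on Mueller Hinton agar at 37 °C for a day, then added at 1 × 10⁸ CFU/ml. Incubation 37 °C for 24 h, with growth read at 595 nm. Antibiotic positive and medium negative controls. At least three runs, mean ± SD.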

[7] = tested on: Pseudomonas aeruginosa; assay: Antibacterial activity against Pseudomonas aeruginosa 31NM at 5.95 to 190 uM after 24 hrs by CLSI broth microdilution method; assay type: functional, organism-based
In short: (§3)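 Strains were kept frozen in MHB with 20% glycerol, subcultured in MHB, and grown on Mueller Hinton agar at 37 °C for a day. Peptide was dissolved in medium and serially diluted into MHB in 96-well plates, then bacterial suspension was added (1 × 10⁸ CFU/ml). Plates were held at 37 °C for 24 h and growth inhibition read at 595 nm. Runs were done at least three times, mean ± SD.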

[8] = tested on: Staphylococcus aureus; assay: Antibacterial activity against Staphylococcus aureus rib1 at 5.95 to 190 uM after 24 hrs by CLSI broth microdilution method; assay type: functional, organism-based; in short: as §3
[9] = tested on: Pseudomonas aeruginosa; assay: Antibacterial activity against Pseudomonas aeruginosa ATCC 27853 at 5.95 to 190 uM after 24 hrs by CLSI broth microdilution method; assay type: functional, organism-based; in short: as §3
[10] = tested on: Staphylococcus aureus; assay: Antibacterial activity against Staphylococcus aureus BEC9393 at 5.95 to 190 uM after 24 hrs by CLSI broth microdilution method; assay type: functional, organism-based; in short: as §3
[11] = tested on: Pseudomonas aeruginosa; assay: Growth inhibition of Pseudomonas aeruginosa ATCC 27853 at 5.95 uM after 24 hrs by CLSI broth microdilution method; assay type: functional; conditions: ATCC 27853, 24 h, read-out: GI; in short: as §2
[12] = tested on: Escherichia coli; assay: Antibacterial activity against Escherichia coli ATCC 25922 at 5.95 to 190 uM after 24 hrs by CLSI broth microdilution method; assay type: functional, organism-based; in short: as §3

Structure (SMILES)	Activity [1]	Activity [2]	Activity [3]	Activity [4]	Activity [5]	inhibition of growth at 5.95 µM [6] [%]	Activity [7]	Activity [8]	Activity [9]	Activity [10]	inhibition of growth at 5.95 µM [11] [%]	Activity [12]
CC(C)C[C@H](NC(=O)[C@H](Cc1ccccc1)NC(=O)[C@H](CCCCN)NC(=O)[C@@H]1CCCN1C(=O)[C@@H](N)Cc1ccc(O)cc1)C(=O)N[C@@H](CS)C(=O)N[C@@H](CCCCN)C(=O)N[C@@H](CCCCN)C(=O)N1CCC[C@H]1C(=O)O (H-YPKFLCKKP-OH)	inactive	inactive	inactive	inactive	inactive							
CC[C@H](C)[C@H](NC(=O)[C@H](CCCNC(=N)N)NC(=O)[C@H](Cc1ccc(O)cc1)NC(=O)[C@H](CCCCN)NC(=O)[C@@H](N)CCCCN)C(=O)N[C@@H](Cc1ccc(O)cc1)C(=O)N1CCC[C@H]1C(=O)N[C@@H](CCCCN)C(=O)N[C@@H](Cc1ccccc1)C(=O)N[C@@H](CC(C)C)C(=O)N[C@@H](CS)C(=O)N[C@@H](CCCCN)C(=O)N[C@@H](CCCCN)C(=O)O (H-KKYRIYPKFLCKK-OH)	Active	Active	Active	Active	Active	48	Active	Active	Active	Active	52	Active
